Test results published in ChEMBL document CHEMBL1955789, “3,4-Diarylpiperidines as potent renin inhibitors” (Bioorg Med Chem Lett, 2012).

Experiments:
[1] = target: T1, Renin (Homo sapiens, UniProt P00797); assay: Inhibition of human recombinant renin using QXL520-Lys-His-Pro-Phe-His-Leu-Val-Ile-His-Lys-(5-FAM) as substrate preincubated for 10 mins prior to substrate addition measure after 1 hr by fluorimetry in the presence of human plasma
T1 sequence (P00797 whole entry): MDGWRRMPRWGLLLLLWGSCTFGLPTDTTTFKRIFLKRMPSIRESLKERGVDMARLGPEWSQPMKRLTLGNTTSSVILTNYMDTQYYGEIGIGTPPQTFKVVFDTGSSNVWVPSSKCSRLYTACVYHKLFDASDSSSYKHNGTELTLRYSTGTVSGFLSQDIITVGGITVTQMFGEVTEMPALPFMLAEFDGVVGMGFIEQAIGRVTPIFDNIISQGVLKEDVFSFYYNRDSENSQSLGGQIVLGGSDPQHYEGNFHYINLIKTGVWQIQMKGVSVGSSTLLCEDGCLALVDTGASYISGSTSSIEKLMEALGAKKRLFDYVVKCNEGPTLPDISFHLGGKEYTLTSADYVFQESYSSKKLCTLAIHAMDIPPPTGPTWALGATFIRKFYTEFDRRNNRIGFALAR
Method in brief: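 Frozen human EDTA-plasma thawed and centrifuged at 2900 g for 15 min. Recombinant human renin was added to the supernatant at 1 nM nominal, and inhibitor preincubation was 10 min at 37 °C. Q-FRET substrate was added in Tris/EDTA pH 7.2, then incubated 1 h at 37 °C. Fluorescence read at 0 and 1 h (ex 490 nm, em 520 nm). Means of at least two experiments.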

[2] = target: T2, CYP3A4 (Homo sapiens, UniProt P08684); assay: Reversible inhibition of CYP3A4 using testosterone as substrate assessed as remaining activity at 10 uM; assay type: ADME; details: probe testosterone; read-out: Activity
T2 sequence (P08684 whole entry): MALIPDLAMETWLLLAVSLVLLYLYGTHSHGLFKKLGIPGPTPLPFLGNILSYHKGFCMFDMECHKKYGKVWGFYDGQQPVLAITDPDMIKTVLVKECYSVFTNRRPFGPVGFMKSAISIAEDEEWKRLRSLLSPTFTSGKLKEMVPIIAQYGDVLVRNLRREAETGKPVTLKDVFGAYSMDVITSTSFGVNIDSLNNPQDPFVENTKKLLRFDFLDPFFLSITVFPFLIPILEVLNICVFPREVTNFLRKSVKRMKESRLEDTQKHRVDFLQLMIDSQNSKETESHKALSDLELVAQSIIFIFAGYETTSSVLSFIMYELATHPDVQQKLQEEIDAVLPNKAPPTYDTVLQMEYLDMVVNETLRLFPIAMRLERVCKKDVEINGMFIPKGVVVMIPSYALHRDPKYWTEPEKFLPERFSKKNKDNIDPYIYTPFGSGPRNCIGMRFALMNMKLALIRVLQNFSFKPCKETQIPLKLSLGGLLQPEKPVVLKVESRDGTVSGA

[3] = target: T1, Renin; assay: Inhibition of human recombinant renin using DNP-Lys-His-Pro-Phe-His-Leu-Val-Ile-His-D,L-Amp as substrate after 3 hrs by fluorimetry
Method in brief: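 Human recombinant renin at 100 pM incubated with or without inhibitor and 6 µM Q-FRET substrate in 50 mM MOPS, 100 mM NaCl, pH 7.4, 0.002% Tween, 37 °C for 3 h. Fluorescence read at 0 and 3 h (ex 328 nm, em 388 nm). Values are means of at least two experiments.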

[4] = target: T2, CYP3A4; assay: Time dependent inhibition of CYP3A4 using testosterone as substrate at 10 uM for 30 mins; assay type: ADME; details: probe testosterone
Method in brief: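 CYP3A4 conversion of testosterone (250 µM) to 6β-hydroxytestosterone compared before and after a 30 min preincubation with compound in DMSO. Result expressed as percentage activity loss; 0% change means no measurable time-dependent inhibition.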

[5] = target: Voltage-gated inwardly rectifying potassium channel KCNH2 (Homo sapiens, UniProt Q12809); assay: Inhibition of human ERG
Voltage-gated inwardly rectifying potassium channel KCNH2, sequence (Q12809 whole entry): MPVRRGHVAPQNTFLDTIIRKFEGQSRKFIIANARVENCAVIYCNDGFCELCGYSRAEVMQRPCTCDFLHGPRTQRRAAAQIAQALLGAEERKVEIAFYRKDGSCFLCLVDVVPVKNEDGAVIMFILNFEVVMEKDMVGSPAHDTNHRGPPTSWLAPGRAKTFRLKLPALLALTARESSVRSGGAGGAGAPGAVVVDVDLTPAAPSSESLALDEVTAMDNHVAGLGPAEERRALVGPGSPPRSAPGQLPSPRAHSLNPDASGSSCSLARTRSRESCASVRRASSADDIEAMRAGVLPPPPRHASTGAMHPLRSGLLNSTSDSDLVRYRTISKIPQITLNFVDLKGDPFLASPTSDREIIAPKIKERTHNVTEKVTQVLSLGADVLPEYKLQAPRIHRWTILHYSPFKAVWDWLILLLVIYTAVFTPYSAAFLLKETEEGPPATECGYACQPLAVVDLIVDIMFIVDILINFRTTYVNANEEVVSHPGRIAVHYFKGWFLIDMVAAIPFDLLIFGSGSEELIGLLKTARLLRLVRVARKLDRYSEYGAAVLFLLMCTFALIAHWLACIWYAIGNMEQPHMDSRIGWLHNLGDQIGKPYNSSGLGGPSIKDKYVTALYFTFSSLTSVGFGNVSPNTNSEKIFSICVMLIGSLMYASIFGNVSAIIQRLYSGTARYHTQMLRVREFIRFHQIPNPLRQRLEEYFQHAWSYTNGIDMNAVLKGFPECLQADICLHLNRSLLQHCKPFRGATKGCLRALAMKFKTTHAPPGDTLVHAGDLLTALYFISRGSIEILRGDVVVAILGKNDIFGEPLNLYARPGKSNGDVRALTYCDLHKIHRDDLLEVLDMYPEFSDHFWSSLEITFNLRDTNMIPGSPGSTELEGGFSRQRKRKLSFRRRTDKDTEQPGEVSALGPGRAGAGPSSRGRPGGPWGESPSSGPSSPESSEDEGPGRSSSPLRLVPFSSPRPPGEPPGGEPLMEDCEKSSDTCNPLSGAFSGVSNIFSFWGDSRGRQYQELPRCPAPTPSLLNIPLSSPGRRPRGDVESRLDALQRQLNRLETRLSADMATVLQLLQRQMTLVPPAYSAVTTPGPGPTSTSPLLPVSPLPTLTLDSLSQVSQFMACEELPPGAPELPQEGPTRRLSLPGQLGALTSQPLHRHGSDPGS

[6] = Cmax in Sprague-Dawley rat at 30 mg/kg, po and 5 mg/kg, iv; assay type: ADME, organism-based; details: in vivo
[7] = Clearance in Beagle dog at 3 mg/kg, po and 1 mg/kg, iv; assay type: ADME, organism-based, Canis lupus familiaris; details: in vivo
[8] = Half life in Sprague-Dawley rat at 30 mg/kg, po and 5 mg/kg, iv; assay type: ADME, organism-based; details: in vivo
[9] = Oral bioavailability in Sprague-Dawley rat at 30 mg/kg; assay type: ADME, organism-based; details: in vivo
[10] = Volume of distribution at steady state in Sprague-Dawley rat at 30 mg/kg, po and 5 mg/kg, iv; assay type: ADME, organism-based; details: in vivo, read-out: Vdss
[11] = Clearance in Sprague-Dawley rat at 30 mg/kg, po and 5 mg/kg, iv; assay type: ADME, organism-based; details: in vivo
[12] = system: Rattus norvegicus; assay: Antihypertensive activity in rat dTGR model expressing human renin and angiotensinogen assessed as time of blood pressure lowering effect at 10 mg/kg, po; assay type: functional
[13] = system: Rattus norvegicus; assay: Antihypertensive activity in rat dTGR model expressing human renin and angiotensinogen assessed as decrease in blood pressure at 10 mg/kg, po; assay type: functional
[14] = Oral bioavailability in Beagle dog at 3 mg/kg; assay type: ADME, organism-based, Canis lupus familiaris; details: in vivo
[15] = Volume of distribution at steady state in Beagle dog at 3 mg/kg, po and 1 mg/kg, iv; assay type: ADME, organism-based, Canis lupus familiaris; details: in vivo, read-out: Vdss
[16] = Half life in Beagle dog at 3 mg/kg, po and 1 mg/kg, iv; assay type: ADME, organism-based, Canis lupus familiaris; details: in vivo
[17] = Cmax in Beagle dog at 3 mg/kg, po and 1 mg/kg, iv; assay type: ADME, organism-based, Canis lupus familiaris; details: in vivo

Row | IC50 [1] | activity at 10 µM [2] | IC50 [3] | inhibition at 0.5 h, 10 µM [4] | Compound | IC50 [5] | also measured
1 | 7.5 nM | 98% | 0.5 nM | 49% | CC(=O)NCCc1ccccc1-c1ccc([C@H]2CNCC[C@@H]2c2ccc(F)c(F)c2)c(Cl)c1 |  | 
2 | 3.6 nM | 98% | 1.4 nM | 55% | CC(=O)NCCc1ccccc1-c1ccc([C@H]2CNCC[C@@H]2c2cccnc2)c(Cl)c1 |  | 
3 |  | 76% |  | 37% | COCC(F)(F)COCc1ccc([C@@]2(O)CCNC[C@@H]2c2ccc(-c3ccccc3CCNC(C)=O)cc2C)cc1 | 9800 nM | 
4 |  | 97% |  | 0% | CC(=O)NCCc1ccccc1-c1ccc([C@H]2CNCC[C@@H]2c2ccn(C)c(=O)c2)c(Cl)c1 | 5800 nM | 
5 | 6.1 nM | 92% | 3.52 nM | 46% | COC(=O)NCCc1ccccc1-c1ccc([C@H]2CNCC[C@@H]2c2ccn(C)c(=O)c2)c(Cl)c1 |  | 
6 | 28.2 nM | 91% | 11 nM | 58% | CCOC(=O)NCCc1ccccc1-c1ccc([C@H]2CNCC[C@@H]2c2ccn(C)c(=O)c2)c(Cl)c1 | 3200 nM | 

Second part, the molecule before the results:

Row | Compound | IC50 [1] | activity at 10 µM [2] | IC50 [3] | inhibition at 0.5 h, 10 µM [4] | IC50 [5] | also measured
7 | CC(=O)NCCc1ccccc1-c1ccc([C@H]2CNCC[C@@]23OCc2cc(F)c(F)cc23)c(C)c1 | 1.3 nM | 88% | 0.17 nM | 68% | 5100 nM | 
8 | CCC(=O)NCCc1ccccc1-c1ccc([C@H]2CNCC[C@@H]2c2ccn(C)c(=O)c2)c(Cl)c1 | 8 nM | 92% | 4.8 nM | 21% | 2800 nM | 
9 | COCC(=O)NCCc1ccccc1-c1ccc([C@H]2CNCC[C@@H]2c2ccn(C)c(=O)c2)c(Cl)c1 | 97.4 nM |  | 73.8 nM |  |  | 
10 | CC(=O)NCCc1ccccc1-c1ccc([C@H]2CNCC[C@]2(O)c2ccc(F)c(F)c2)c(C)c1 | 4.95 nM | 87% | 0.5 nM | 40% | 4200 nM | 
11 | CC(=O)NCCc1ccccc1-c1ccc([C@H]2CNCC[C@@]23OC(=O)c2cc(F)c(F)cc23)c(C)c1 | 1.6 nM | 80% | 0.14 nM | 88% | 12900 nM | 
12 | COC[C@H](C)COCc1ccc([C@@]2(O)CCNC[C@@H]2c2ccc(-c3ccccc3CCNC(C)=O)cc2C)cc1 |  | 88% |  | 72% | 9000 nM | 
13 | CC(=O)NCCc1ccccc1-c1ccc([C@@H](CN)Cc2ccc(OCCOc3c(Cl)cc(C)cc3Cl)cc2)c(C)c1.Cl |  | 53% |  | 74% |  | Cmax [6]: 440 nM
14 | CC(=O)NCCc1ccccc1-c1ccc([C@H]2CNCC[C@@H]2c2ccn(C)c(=O)c2)c(Cl)c1.Cl |  |  |  |  |  | clearance [7]: 24 mL/min/kg; half-life [8]: 4 h; bioavailability [9]: 12%; Vd [10]: 25 L/kg; Cmax [6]: 450 nM; clearance [11]: 115 mL/min/kg; Time [12]: 24 h; Activity [13]: 32 mmHg; bioavailability [14]: 30%; Vd [15]: 4.6 L/kg; half-life [16]: 6.2 h; Cmax [17]: 350 nM
